Screens deposited in PubChem BioAssay by several laboratories.
This is a sample that favours compounds with a hit; in the whole collection about 2.5% have one here.
MC4R antag cAMP: blocks human MC4R cAMP signaling. P32245. MC4R-expressing cells, MTII-stimulated cAMP, LANCE TR-FRET. inhibition, % at 6.5 µM. actives 0.48% (n = 360,000). AID 540295;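 active = inhibition above its plate's cutoff, the mean of tested wells on that plate plus 3 SD, cut at about 29% in these data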;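 note: 0% = Melanotan II alone and 100% = Melanotan II plus saturating MCL0020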
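System: U2OS-MC4R stable cell line; Technique: Eu-cAMP/anti-cAMP TR-FRET, emission 671 nm; Repeats: single well per compound; Also added: Melanotan II; Dosing: one concentration, 6.5 µM nominal; Schedule: 30-min compound, 1-h challenge, 1-h detection, room temperature.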
MC4R ag barr: human MC4R agonism via beta-arrestin | P32245 | U2OS MC4R beta-arrestin complementation, luminescence; percent of melanotan II response, DMSO zero | activation, % at 8.9 µM | actives 0.98% (n = 360,000);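 active = activation above a per-plate cutoff, the mean activation of sample wells on that plate plus 3 SD, cut at about 8% in these data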
NLRP3 yeast inh: NALP3 inhibition in yeast; Yeast reconstituted NLRP3/ASC/caspase-1, beta-gal luminescence, 24 h; inhibition, % at 10 µM; actives 0.39% (n = 330,000); AID 2825;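 active = inhibition of 50% or more; inactive = inhibition below 50%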;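 note: plate controls were induced DMSO wells for no effect and uninduced yeast grown without galactose for full effect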
NALP1 inh: blocks the NALP1 inflammasome reconstituted in yeast. S. cerevisiae NALP1/ASC/caspase-1 growth, X-gal OD620, 72 h. inhibition, % at 10 µM. actives 0.61% (n = 280,000). AID 2071; in the data active = inhibition mostly above about 24%, no sharp cut-off; inactive = mostly below about 32%
A1 inh: inhibitors of the anti-apoptotic protein A1, read as caspase activation; MEF A1-2A-BIM cells, Caspase-Glo 3/7 luminescence, 3 h; percent of clofoctol response, vehicle zero; caspase activation, % (no concentration beside the values); actives 0.066% (n = 330,000); AID 2462;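 active = over half of replicate activation scores above 10%, or exactly half above 10 with the replicate mean above 10; inconclusive = replicate mean below 10 yet half the replicates above 10; inactive = over half of replicates below 10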
Tb MetRS inh: blocks T. brucei methionyl-tRNA synthetase activity; purified T. brucei MetRS, ATP depletion, Kinase-Glo luminescence; actives 0.4% (n = 360,000); inhibition, % at 11.9 µM; AID 624268;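 active = inhibition above a per-plate cutoff of the control wells' mean inhibition plus 3 SD, cut at about 5.5% in these data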;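 note: 0% = DMSO wells median and 100% = median of wells with control inhibitor compound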
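technique = Kinase-Glo luminescence, ATP depletion format | system = purified MetRS (methionyl-tRNA synthetase) enzyme from Trypanosoma brucei | timing = 15 min preincubation, 2 h reaction, all 25 °C | evaluation = percent inhibition versus plate control medians | dosing = single dose, 11.9 µM final nominal, 0.9% final DMSO | also added = substrates ATP, L-methionine and bulk Escherichia coli tRNA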
MC4R barr conf: human MC4R beta-arrestin agonism confirmation | shares compounds with MC4R ag barr | U2OS MC4R beta-arrestin recruitment, luminescence; scaled DMSO 0%, Melanotan II 100% | activation, % at 8.9 µM | actives 31% (n = 2,400);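 active = mean activation across replicates above the hit cutoff set in the earlier primary screen, cut at about 8% in these data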
MOR DOR agonist: OPRM1-OPRD1 heterodimer agonism counter-screen. shares compounds with MC4R ag barr. U2OS PathHunter beta-arrestin, beta-gal luminescence; percent of deltorphin B response, DMSO zero. activation, % at 9.2 µM. actives 5.8% (n = 2,400);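 active = mean activation across replicates exceeds the hit threshold derived in the earlier primary screen, cut at about 18% in these data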;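 note: 100% = deltorphin B at 0.9 µM final and 0% = DMSO alone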
Active calls of the source: *; ? = inconclusive; nt = no result shown.

SMILES | MC4R antag cAMP | MC4R ag barr | NLRP3 yeast inh | NALP1 inh | A1 inh | Tb MetRS inh | MC4R barr conf | MOR DOR agonist
O=C(Nc1cc(Cl)ccc1Cl)c1ccc(OC(=O)c2ccco2)cc1 | -1 | 13* | 25 | 6 | -2 | -1 | 4 | 7
CC(C)n1c(O)c(/C=C2\C=Nc3ccccc32)sc1=Nc1ccccc1 | -4 | 13* | 8 | 12 | -1 | 0 | -2 | 3
COc1cccc(-c2cnc3c(NC(C)=O)cc(-c4ccccc4OC)cn23)c1 | 19 | 22* | nt | nt | nt | 0 | 15* | 2
CCc1ccc(C2CC3C(CN2S(=O)(=O)c2ccc(C)cc2)[C@@H](O)C[C@@H](c2ccc(CC)cc2)N3S(=O)(=O)c2ccc(C)cc2)cc1 (stereo partly drawn) | nt | nt | nt | nt | nt | 0 | nt | nt
O=C(NCc1ccco1)c1cccc(-c2ccc3nccn3c2)c1 | -13 | -2 | nt | nt | nt | 0 | nt | nt
COc1ccc(C2=CC(=O)C[C@H](c3ccc(F)cc3)C2)cc1OC | 5 | -1 | 23 | nt | 0 | 0 | nt | nt
COc1c(Cl)cnn(-c2ccccc2)c1=O | 8 | -1 | 2 | nt | 0 | 0 | nt | nt
CCCN(Cc1nnc(-c2ccccc2Cl)o1)C(=O)c1cc(S(=O)(=O)N2CCOCC2)ccc1F | 0 | -2 | 14 | nt | 1 | 0 | nt | nt
O=c1c2ccccc2nc(-c2ccccc2Cl)n1O | 3 | 0 | 2 | -21 | -2 | 0 | nt | nt
COC(=O)c1c(NC(=O)CC2SC(N)=NC2=O)sc2c1CCC(C(C)(C)C)C2 (stereo not drawn) | -1 | 10* | 23 | 27 | 0 | -1 | 17* | 2
C1CCc2nnc(-c3nnc4n3CCCCC4)n2CC1 | -2 | 1 | 7 | nt | 0 | -1 | nt | nt
CCOc1ccc2nc(NC(=O)CSc3nc4cccnc4n3C)sc2c1 | 3 | 16* | -8 | 8 | 0 | 0 | 8.9* | 7
O=C(/C=C/c1cccs1)c1ccc(NC(=O)c2cccc(Br)c2)cc1 | 8 | 3 | 13 | 30 | 1 | -1 | nt | nt
Cc1cc(C)c(S(=O)(=O)NCCc2ccncc2)c(C)c1 | 21 | 0 | 7 | 8 | -1 | 0 | nt | nt
CCOc1ccc(-c2nnc3n2N=C(c2ccc(OC)cc2)CS3)cc1 | -7 | 12* | 11 | 44 | 1 | -1 | 3 | 7
CCOc1ccc2nc(NC(=O)CS(=O)(=O)c3ccc(C)cc3)sc2c1 | -10 | 11* | 7 | 15 | 0 | -2 | 5 | 8
CCN(CC)S(=O)(=O)c1ccc(C)c(NC(=O)CSc2ncc(C(F)(F)F)cc2Cl)c1 | 13 | 9.8* | 7 | 39 | 0 | -1 | 6 | 4
CCCC(C)(C)C(=O)N1CCC1(C)C(=O)NS(=O)(=O)c1ccc(Cl)cc1 (stereo not drawn) | 1 | -2 | nt | nt | nt | 0 | nt | nt
O=C(c1cc(=O)[nH]c2ccccc12)N(Cc1nnc(-c2ccccc2Cl)o1)C1CC1 | -7 | -5 | -9 | nt | 0 | 0 | nt | nt
CC1=CC2=NC(=O)/C(=C\c3cccn3CCOc3cc(C)ccc3C)C(=N)N2O1 | 5 | 14* | 20 | 32 | -1 | 0 | 1 | 4
CCOC(=O)CSc1n[nH]c(-c2cccnc2)n1 | 5 | 1 | 6 | -2 | 1 | 0 | nt | nt
Cc1ccsc1/C=N/Nc1nc2ccccc2s1 | -6 | 9.9* | 12 | -9 | 0 | -1 | -1 | 6
CCOc1cc(NC(=S)NCC(C)C)c(OCC)cc1NC(=O)c1cccs1 | 10 | 15* | 27 | 30 | nt | -1 | 1 | 5
Cc1ccccc1NC(=O)c1cc2c(=O)n3cccc(C)c3nc2s1 | 8 | 19* | 26 | 4 | -1 | 0 | 5 | 8
CCC(CC)c1nnc(NC(=O)c2cccc(S(=O)(=O)N3CCOCC3)c2)s1 | -2 | -2 | 2 | nt | -2 | 0 | nt | nt
SMILES | MC4R antag cAMP | MC4R ag barr | NLRP3 yeast inh | NALP1 inh | A1 inh | Tb MetRS inh | MC4R barr conf | MOR DOR agonist
Cc1cc(-n2nnc3ccccc32)nc2ccccc12 | -3 | 18* | 20 | 17 | 0 | -1 | -1 | 2
CC1(c2nnnn2-c2ccc3c(c2)OCCO3)CCC(=O)N1Cc1cccc(C(F)(F)F)c1 (stereo not drawn) | nt | nt | nt | nt | nt | -1 | nt | nt
Oc1ccccc1-c1nc(NCc2ccccc2)c2ccccc2n1 | 2 | 12* | 17 | 16 | -1 | -1 | 8 | 5
Cc1cc(NC(=O)c2noc3c2CCCCC3)nn1Cc1ccc(Cl)cc1 | 2 | 12* | -4 | -3 | 0 | -1 | 3 | 5
CCOc1cc(C(=O)NC(C)CCc2ccccc2)cc(OCC)c1OCC (stereo not drawn) | 9 | 14* | 9 | 11 | 0 | 0 | 4 | 8
O=C(COC(=O)C1CCCN1C(=O)C12CC3CC(CC(C3)C1)C2)c1ccc(Br)cc1 (stereo not drawn) | 0 | 14* | 6 | 10 | 1 | -1 | 5 | 3
CCOC(=O)N1CCC(NC(=O)c2cc3c(-c4cccc(OC)c4)nn(C)c3s2)CC1 | -3 | 3 | 6 | -1 | -1 | 0 | nt | nt
O=C(CNC(=S)NC(=O)c1ccccc1Br)c1ccccc1 | 1 | 21* | 12 | -1 | 1 | 1 | 0 | 4
Cc1ccc(Cc2c(-c3ccc(C#N)cc3)nc3c(C)cc(Br)cn23)cc1 | nt | nt | nt | nt | nt | -1 | nt | nt
COc1ccc(N2CCN(C(=O)C(=O)c3cc(OC)c(OC)c(OC)c3)CC2)cc1 | nt | nt | nt | nt | nt | -1 | nt | nt
COc1ccc(NC(=O)COC(=O)c2ccc3c(c2)OCCO3)cc1OC | 14 | 17* | 7 | nt | -2 | 0 | 9.0* | 3
O=C(c1[nH]c(C(F)(F)F)nc1-c1ccccc1)N1CCN(c2c(Cl)cncc2Cl)CC1 | nt | nt | nt | nt | nt | -1 | nt | nt
O=C(COC(=O)c1cc(Br)ccc1O)Nc1ccc2c(c1)OCO2 | 2 | 10* | 13 | nt | 1 | 0 | 1 | 3
CC1(C(=O)O)CCCN1C(=O)c1ccccc1OC(F)(F)F (stereo not drawn) | 17 | 0 | nt | nt | nt | 0 | nt | nt
CN(C)CCCN(C(=O)CCc1ccccc1)c1nc2ccc(Cl)cc2s1 | -4 | 11* | 26 | 64* | 1 | 2 | 31* | 16
COc1cc(OC)nc(Nc2nc(C(N)Cc3ccc(C(F)(F)F)cc3)cs2)n1 (stereo not drawn) | 9 | 29* | nt | nt | nt | 0 | 7 | 13
